{
  "source": "ChEMBL document CHEMBL4732226",
  "about": "“Discovery of a potent G-protein-coupled receptor 119 agonist for the treatment of type 2 diabetes” (Bioorg Med Chem, 2021)",
  "key": {"[1]": {"experiment": "Toxicity in female Wistar rat assessed as ratio of kidney to body weight at 100 mg/kg, po after 28 days (reference value: 0.801 +/- 0.071)", "type": "organism-based", "conditions": "in vivo, 672 h, time 28 day"}, "[2]": {"experiment": "Toxicity in male Wistar rat assessed as urea level at 400 mg/kg, po after 28 days (reference value: 58.14 +/- 9.13 mg/dl)", "type": "organism-based", "conditions": "in vivo, 672 h, time 28 day"}, "[3]": {"experiment": "Toxicity in male Wistar rat assessed as ratio of adrenals to body weight at 100 mg/kg, po after 28 days (reference value: 0.020 +/- 0.003)", "type": "organism-based", "conditions": "in vivo, 672 h, time 28 day"}, "[4]": {"experiment": "Toxicity in female Wistar rat assessed as ratio of heart to body weight at 100 mg/kg, po after 28 days (reference value: 0.38 +/- 0.037)", "type": "organism-based", "conditions": "in vivo, 672 h, time 28 day"}, "[5]": {"experiment": "Toxicity in female Wistar rat assessed as ratio of adrenals to body weight at 400 mg/kg, po after 28 days (reference value: 0.045 +/- 0.007)", "type": "organism-based", "conditions": "in vivo, 672 h, time 28 day"}, "[6]": {"experiment": "Toxicity in female Wistar rat assessed as ratio of ovaries to body weight at 200 mg/kg, po after 28 days (reference value: 0.091 +/- 0.009)", "type": "organism-based", "conditions": "in vivo, 672 h, time 28 day"}, "[7]": {"experiment": "Elimination rate constant in Sprague-Dawley rat at 25 mg/kg, po up to 24 hrs", "type": "ADME, organism-based", "conditions": "in vivo", "method_in_brief": "(§1)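 Male SD rats fasted overnight, water ad libitum, fed 4 h after dosing. Single oral gavage of 25 mg/kg as a homogeneous suspension in 0.5% Tween 80 in 0.5% Na-CMC. Blood drawn into Na-heparin tubes at 0.25, 0.5, 1, 2, 4, 6, 8 and 24 h; plasma stored at -70°C. Parameters by non-compartmental analysis, with C0 taken as zero and BLQ samples set to zero.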"}, "[8]": {"experiment": "Toxicity in female Wistar rat assessed as ratio of thymus to body weight at 400 mg/kg, po after 28 days (reference value: 0.260 +/- 0.025)", "type": "organism-based", "conditions": "in vivo, 672 h, time 28 day"}, "[9]": {"experiment": "AUC(0 to infinity) in Sprague-Dawley rat at 25 mg/kg, po up to 24 hrs", "type": "ADME, organism-based", "set-up": "route oral, dose 25 mg/kg, time <=24", "conditions": "in vivo", "method_in_brief": "as §1"}, "[10]": {"target": "T1, Glucose-dependent insulinotropic receptor (Homo sapiens) (UniProt Q8TDV5)", "T1 sequence (whole entry)": "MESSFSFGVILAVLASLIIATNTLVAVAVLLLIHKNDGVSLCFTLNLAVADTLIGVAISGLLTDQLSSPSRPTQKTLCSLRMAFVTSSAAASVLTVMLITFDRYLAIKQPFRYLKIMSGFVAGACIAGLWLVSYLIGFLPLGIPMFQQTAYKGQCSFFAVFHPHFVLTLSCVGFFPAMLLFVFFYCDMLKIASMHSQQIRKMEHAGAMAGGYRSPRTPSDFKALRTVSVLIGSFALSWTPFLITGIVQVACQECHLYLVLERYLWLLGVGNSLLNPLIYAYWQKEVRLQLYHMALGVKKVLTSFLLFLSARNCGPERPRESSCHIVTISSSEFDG", "experiment": "Agonist activity at human GPR119 stably transfected in CHO-K1 cells assessed as increase in cAMP stimulation after 1 hr by enzyme immunoassay relative to AR231453", "type": "functional, cell-based", "conditions": "filed as agonist"}, "[11]": {"experiment": "Toxicity in female Wistar rat assessed as ratio of heart to body weight at 400 mg/kg, po after 28 days (reference value: 0.38 +/- 0.037)", "type": "organism-based", "conditions": "in vivo, 672 h, time 28 day"}, "[12]": {"experiment": "Toxicity in male Wistar rat assessed as ratio of kidney to body weight at 200 mg/kg, po after 28 days (reference value: 0.787 +/- 0.078)", "type": "organism-based", "conditions": "in vivo, 672 h, time 28 day"}, "[13]": {"experiment": "Toxicity in male Wistar rat assessed as ALP level at 200 mg/kg, po after 28 days (reference value: 174.77 +/- 25.42 U/L)", "type": "organism-based", "conditions": "in vivo, 672 h, time 28 day"}, "[14]": {"experiment": "Toxicity in female Wistar rat assessed as creatinine level at 400 mg/kg, po after 28 days (reference value: 0.6 +/- 0.04 mg/dl)", "type": "organism-based", "conditions": "in vivo, 672 h, time 28 day"}, "[15]": {"experiment": "AUC(0 to t) in Beagle dog at 10 mg/kg, po up to 24 hrs", "type": "ADME, organism-based, Canis lupus familiaris", "set-up": "route oral, dose 10 mg/kg, time <=24", "conditions": "in vivo", "method_in_brief": "(§2)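 Single oral dose at 10 mg/kg given to male Wistar rats and to Beagle dogs; bioavailability also determined in both species.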"}, "[16]": {"experiment": "Toxicity in female Wistar rat assessed as ratio of spleen to body weight at 400 mg/kg, po after 28 days (reference value: 0.244 +/- 0.032)", "type": "organism-based", "conditions": "in vivo, 672 h, time 28 day"}, "[17]": {"experiment": "Toxicity in female Wistar rat assessed as neurobehavioral changes at 400 mg/kg, po after 28 days", "type": "organism-based", "conditions": "in vivo, 672 h, time 28 day", "method_in_brief": "(§3)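 Repeated-dose oral toxicity by gavage in Wistar rats, 10 males and 10 females per group, given 100, 200 or 400 mg/kg once daily for 28 days. Endpoints were clinical signs, mortality, neurobehaviour, food intake, ophthalmic examination and body weight. Animals were sacrificed on day 29 for blood biochemistry, organ-to-body weight ratios and histopathology.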"}, "[18]": {"experiment": "Half life in Wistar rat at 10 mg/kg, po up to 24 hrs", "type": "ADME, organism-based", "conditions": "in vivo", "method_in_brief": "as §2"}, "[19]": {"experiment": "Toxicity in male Wistar rat assessed as ALT level at 100 mg/kg, po after 28 days (reference value: 30.47 +/- 2.63 U/L)", "type": "organism-based", "conditions": "in vivo, 672 h, time 28 day"}, "[20]": {"experiment": "Toxicity in female Wistar rat assessed as ratio of spleen to body weight at 100 mg/kg, po after 28 days (reference value: 0.244 +/- 0.032)", "type": "organism-based", "conditions": "in vivo, 672 h, time 28 day"}, "[21]": {"experiment": "Toxicity in female Wistar rat assessed as ratio of heart to body weight at 200 mg/kg, po after 28 days (reference value: 0.38 +/- 0.037)", "type": "organism-based", "conditions": "in vivo, 672 h, time 28 day"}, "[22]": {"experiment": "Toxicity in female Wistar rat assessed as ratio of ovaries to body weight at 100 mg/kg, po after 28 days (reference value: 0.091 +/- 0.009)", "type": "organism-based", "conditions": "in vivo, 672 h, time 28 day"}, "[23]": {"experiment": "Toxicity in female Wistar rat assessed as ratio of brain to body weight at 200 mg/kg, po after 28 days (reference value: 1.1 +/- 0.078)", "type": "organism-based", "conditions": "in vivo, 672 h, time 28 day"}, "[24]": {"experiment": "Toxicity in female Wistar rat assessed as albumin level at 400 mg/kg, po after 28 days (reference value: 3.57 +/- 0.14 g.dl)", "type": "organism-based", "conditions": "in vivo, 672 h, time 28 day"}, "[25]": {"experiment": "Elimination rate constant in Wistar rat at 10 mg/kg, po up to 24 hrs", "type": "ADME, organism-based", "conditions": "in vivo", "method_in_brief": "as §2"}, "[26]": {"experiment": "Toxicity in male Wistar rat assessed as ratio of heart to body weight at 100 mg/kg, po after 28 days (reference value: 0.333 +/- 0.036)", "type": "organism-based", "conditions": "in vivo, 672 h, time 28 day"}, "[27]": {"experiment": "Toxicity in male Wistar rat assessed as ratio of epididymides to body weight at 100 mg/kg, po after 28 days (reference value: 0.361 +/- 0.028)", "type": "organism-based", "conditions": "in vivo, 672 h, time 28 day"}, "[28]": {"experiment": "Toxicity in male Wistar rat assessed as albumin level at 100 mg/kg, po after 28 days (reference value: 3.56 +/- 0.08 g.dl)", "type": "organism-based", "conditions": "in vivo, 672 h, time 28 day"}, "[29]": {"experiment": "Toxicity in male Wistar rat assessed as glucose level at 200 mg/kg, po after 28 days (reference value: 89.02 +/- 13.41 mg/dl)", "type": "organism-based", "conditions": "in vivo, 672 h, time 28 day"}, "[30]": {"experiment": "Toxicity in female Wistar rat assessed as ophthalmic examination at 400 mg/kg, po after 28 days", "type": "organism-based", "conditions": "in vivo, 672 h, time 28 day", "method_in_brief": "as §3"}, "[31]": {"experiment": "Toxicity in male Wistar rat assessed as creatinine level at 100 mg/kg, po after 28 days (reference value: 0.61 +/- 0.04 mg/dl)", "type": "organism-based", "conditions": "in vivo, 672 h, time 28 day"}},
  "data": [
    {"smiles": "Cc1c(Oc2cccc(/C=C3\\SC(=O)NC3=O)c2)ncnc1OC1CCN(C(=O)OC(C)(C)C)CC1", "values": [
      {"measurement": "Ratio", "setting": "[1]", "value": 0.875},
      {"measurement": "Activity", "setting": "[2]", "value": 51.15, "unit": "mg/dL"},
      {"measurement": "Ratio", "setting": "[3]", "value": 0.023},
      {"measurement": "Ratio", "setting": "[4]", "value": 0.41},
      {"measurement": "Ratio", "setting": "[5]", "value": 0.042},
      {"measurement": "Ratio", "setting": "[6]", "value": 0.089},
      {"measurement": "k el at 24 h", "setting": "[7]", "value": "9.17e-05", "unit": "s⁻¹"},
      {"measurement": "Ratio", "setting": "[8]", "value": 0.244},
      {"measurement": "AUC(0-inf)", "setting": "[9]", "value": 19700, "unit": "ng·h/mL"},
      {"measurement": "Emax", "setting": "[10]", "value": 160, "unit": "%"},
      {"measurement": "Ratio", "setting": "[11]", "value": 0.367},
      {"measurement": "Ratio", "setting": "[12]", "value": 0.847},
      {"measurement": "Activity", "setting": "[13]", "value": 164.68, "unit": "U/L"},
      {"measurement": "Activity", "setting": "[14]", "value": 0.6, "unit": "mg/dL"},
      {"measurement": "AUC(0-t) at 24 h", "setting": "[15]", "value": 14900, "unit": "ng·h/mL"},
      {"measurement": "Ratio", "setting": "[16]", "value": 0.228},
      {"measurement": "Activity", "setting": "[17]", "value": "Non-Toxic"},
      {"measurement": "half-life", "setting": "[18]", "value": 12.3, "unit": "h"},
      {"measurement": "Activity", "setting": "[19]", "value": 28.9, "unit": "U/L"},
      {"measurement": "Ratio", "setting": "[20]", "value": 0.241},
      {"measurement": "Ratio", "setting": "[21]", "value": 0.394},
      {"measurement": "Ratio", "setting": "[22]", "value": 0.089},
      {"measurement": "Ratio", "setting": "[23]", "value": 1.114},
      {"measurement": "Activity", "setting": "[24]", "value": 3.57, "unit": "g/dL"},
      {"measurement": "k el at 24 h", "setting": "[25]", "value": "1.94e-05", "unit": "s⁻¹"},
      {"measurement": "Ratio", "setting": "[26]", "value": 0.347},
      {"measurement": "Ratio", "setting": "[27]", "value": 0.371},
      {"measurement": "Activity", "setting": "[28]", "value": 3.47, "unit": "g/dL"},
      {"measurement": "Activity", "setting": "[29]", "value": 75.19, "unit": "mg/dL"},
      {"measurement": "Activity", "setting": "[30]", "value": "Non-Toxic"},
      {"measurement": "Activity", "setting": "[31]", "value": 0.57, "unit": "mg/dL"}
    ]}
  ]
}
